Ki and inhibition data for 32 molecules are collected here from ChEMBL document CHEMBL1146755, “Potent nonpeptide vasopressin receptor antagonists based on oxazino- and thiazinobenzodiazepine templates” (Bioorg Med Chem Lett, 2004).

pKi: −log10 of the molar value.

As usually defined, the pKi is −log10 of the Ki, conventionally taken in molar units. For orientation: inhibition means the drop in the measured response relative to a control, in per cent.

Assay [1] deals with T1, Vasopressin V2 receptor (Homo sapiens, UniProt P30518). Description: Inhibition of [3H]AVP binding to recombinant human vasopressin V2 receptor. In outline:
(§1)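 Competition binding on membranes from HEK-293 cells transfected with recombinant human V1a or V2 receptor; Ki values reported in nM.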

Assay [2] concerns the target T1, Vasopressin V2 receptor. Briefly: Inhibition of 1 nM AVP-induced cAMP accumulation in cells expressing human vasopressin V2 receptor. It is filed as functional. In outline:
(§2)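 HEK-293 cells expressing human receptor stimulated with 1 nM AVP; antagonism read as change in intracellular Ca2+ (V1a) or cAMP accumulation (V2).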
(In general: Changes in cAMP serve as a functional read-out for many G protein-coupled receptors.)

For assay [3], the target named is T2, Vasopressin V1a receptor (Homo sapiens, UniProt P37288). Briefly: Inhibition of 1 nM AVP-induced calcium mobilisation in cells expressing human vasopressin V1a receptor. Summed up:
as §2
For orientation: A change in cytosolic calcium serves as a functional read-out for many receptors and channels.
Target sequence in this assay (P37288 whole entry): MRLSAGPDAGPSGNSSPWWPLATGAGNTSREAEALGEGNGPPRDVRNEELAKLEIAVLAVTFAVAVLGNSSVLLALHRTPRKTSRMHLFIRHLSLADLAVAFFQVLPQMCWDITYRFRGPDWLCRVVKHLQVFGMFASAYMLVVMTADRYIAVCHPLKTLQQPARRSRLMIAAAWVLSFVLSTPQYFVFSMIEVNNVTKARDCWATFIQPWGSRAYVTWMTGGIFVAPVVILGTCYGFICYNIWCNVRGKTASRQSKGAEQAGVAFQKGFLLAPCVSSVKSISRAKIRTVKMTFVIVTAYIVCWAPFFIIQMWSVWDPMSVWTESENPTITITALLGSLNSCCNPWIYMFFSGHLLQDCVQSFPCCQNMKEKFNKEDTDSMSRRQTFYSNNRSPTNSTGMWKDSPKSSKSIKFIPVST

Assay [4] deals with T2, Vasopressin V1a receptor. Description: Inhibition of [3H]AVP binding to recombinant human vasopressin V1a receptor. In outline: as §1
Target sequence in this assay (P37288 whole entry): as above
The target in assay [5] is T2, Vasopressin V1a receptor. Briefly: Inhibition of [3H]AVP binding to recombinant human vasopressin V1a receptor at 1000 nM.
Target sequence in this assay (P37288 whole entry, looked up): as the sequence (P37288 whole entry) above
Assay [6] has as its target T2, Vasopressin V1a receptor. Description: Inhibition of [3H]AVP binding to recombinant human vasopressin V1a receptor at 100 nM.
Target sequence in this assay (P37288 whole entry, looked up): as the sequence (P37288 whole entry) above

T1 sequence (P30518 whole entry): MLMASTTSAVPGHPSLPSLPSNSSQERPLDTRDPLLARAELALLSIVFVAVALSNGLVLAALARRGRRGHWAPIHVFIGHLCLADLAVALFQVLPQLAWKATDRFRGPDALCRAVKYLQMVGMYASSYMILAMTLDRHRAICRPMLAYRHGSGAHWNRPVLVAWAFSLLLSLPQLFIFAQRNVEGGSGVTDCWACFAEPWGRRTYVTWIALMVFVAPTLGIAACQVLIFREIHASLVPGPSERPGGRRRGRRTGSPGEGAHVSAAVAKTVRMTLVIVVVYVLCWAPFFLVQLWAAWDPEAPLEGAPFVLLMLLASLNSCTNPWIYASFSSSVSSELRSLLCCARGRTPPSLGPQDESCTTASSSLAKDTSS

Turning to `O=C(Nc1ccc(C(=O)N2C[C@H]3COCCN3Cc3ccccc32)c(Cl)c1)c1ccccc1-c1cccc(O)c1`, the results for the pKi at Vasopressin V2 receptor [1], at Vasopressin V2 receptor [2] and at Vasopressin V1a receptor [3] were 8.30, 7.70 and 4.96, respectively. For the same molecule, on Vasopressin V1a receptor [4], the Ki result is “Not Active”.

In the case of `O=C(Nc1ccc(C(=O)N2CC3CSCCN3Cc3ccccc32)c(Cl)c1)c1cc(F)ccc1-c1ccccc1` (centres undefined), the pKi on Vasopressin V2 receptor [1] is 7.43; on Vasopressin V2 receptor [2], 7.15; on Vasopressin V1a receptor [3] it was 4.85. Also, the Ki result on Vasopressin V1a receptor [4] is reported as “Not Active”.

Regarding `Cc1ccc(F)cc1C(=O)Nc1ccc(C(=O)N2C[C@H]3COCCN3Cc3ccccc32)c(Cl)c1`, the pKi is 8.55 at Vasopressin V2 receptor [1], 7.92 on Vasopressin V2 receptor [2], 5.70 on Vasopressin V1a receptor [3] and 7.00 at Vasopressin V1a receptor [4].

For `COc1cc(NC(=O)c2ccccc2-c2ccccc2)ccc1C(=O)N1CC2CSCCN2Cc2ccccc21` (centres undefined), on Vasopressin V2 receptor [1], the pKi is 7.82. The Ki entry at Vasopressin V1a receptor [4] is given as “Not Active”.

As for `O=C(Nc1ccc(C(=O)N2C[C@H]3CSCCN3Cc3ccccc32)cc1)c1ccccc1-c1ccccc1`, the figures for the pKi at Vasopressin V1a receptor [3] and at Vasopressin V1a receptor [4] were 5.85 and 7.08, respectively.

On to `O=C(Nc1ccc(C(=O)N2CC3CSCCN3Cc3ccccc32)c(Cl)c1)c1ccccc1-c1ccccc1` (centres undefined), for which the values for the pKi at Vasopressin V2 receptor [1] and on Vasopressin V1a receptor [4] were 7.96 and 6.31, respectively.

Turning to `COc1ccc(-c2ccccc2C(=O)Nc2ccc(C(=O)N3C[C@H]4COCCN4Cc4ccccc43)c(Cl)c2)cc1`, the pKi on Vasopressin V2 receptor [1] was 8.55; on Vasopressin V2 receptor [2], 8.52; at Vasopressin V1a receptor [3], 5.72. Moreover, on Vasopressin V1a receptor [4], the Ki entry was “Not Active”.

For the molecule `O=C(Nc1ccc(C(=O)N2CC3CS(=O)(=O)CCN3Cc3ccccc32)cc1)c1ccccc1-c1ccccc1` (centres undefined), the pKi on Vasopressin V2 receptor [1] was 7.19; at Vasopressin V2 receptor [2], 7.40; on Vasopressin V1a receptor [3], 5.85. On Vasopressin V1a receptor [4], the Ki result was “Not Active”.

For `O=C(Nc1ccc(C(=O)N2CC3CSCCN3Cc3ccc(F)cc32)cc1)c1ccccc1-c1ccccc1` (centres undefined), the pKi on Vasopressin V2 receptor [1] is 8.05. In addition, the Ki entry at Vasopressin V1a receptor [4] is reported as “Not Active”.

For the molecule `O=C(Nc1ccc(C(=O)N2C[C@H]3COCCN3Cc3ccccc32)c(Cl)c1)c1cc(F)ccc1-c1ccccc1`, the pKi was 7.96 at Vasopressin V2 receptor [1], 7.92 on Vasopressin V2 receptor [2] and 5.19 at Vasopressin V1a receptor [3]. For the same molecule, the inhibition on Vasopressin V1a receptor [5] amounted to 62%.

`O=C(Nc1ccc(C(=O)N2CC3CSCCN3Cc3cccc(Cl)c32)cc1)c1ccccc1-c1ccccc1` (centres undefined): the pKi at Vasopressin V2 receptor [1] was 8.00. For the same molecule, the Ki entry at Vasopressin V1a receptor [4] is reported as “Not Active”.

Consider `O=C(Nc1ccc(C(=O)N2CC3COCCN3Cc3ccccc32)c(Cl)c1)c1ccccc1-c1ccccc1` (single isomer, unassigned), for which the pKi was 7.82 on Vasopressin V2 receptor [1], 6.77 at Vasopressin V2 receptor [2], 4.85 at Vasopressin V1a receptor [3] and 6.19 on Vasopressin V1a receptor [4].

As for `O=C(Nc1ccc(C(=O)N2CC3CSCCN3Cc3ccccc32)c(O)c1)c1ccccc1-c1ccccc1` (centres undefined), the pKi was 8.49 at Vasopressin V2 receptor [1] and 6.96 at Vasopressin V1a receptor [4].

On to `COc1ccc(C(=O)Nc2ccc(C(=O)N3C[C@H]4COCCN4Cc4ccccc43)c(Cl)c2)c(-c2ccccc2)c1`, for which the pKi at Vasopressin V2 receptor [1] is 8.38; on Vasopressin V2 receptor [2], 8.30; at Vasopressin V1a receptor [3], 5.89. Also, the Ki result at Vasopressin V1a receptor [4] was “Not Active”.

On to `O=C(Nc1ccc(C(=O)N2CC3CSCCN3Cc3ccc(F)c(F)c32)cc1)c1ccccc1-c1ccccc1` (centres undefined), for which the pKi at Vasopressin V2 receptor [1] is 7.74. Also, the Ki entry on Vasopressin V1a receptor [4] is reported as “Not Active”.

Take `Cc1cc(NC(=O)c2ccccc2-c2ccccc2)ccc1C(=O)N1CC2CSCCN2Cc2ccccc21` (centres undefined): the negative-log Ki (pKi) on Vasopressin V2 receptor [1] is 8.00. The Ki result on Vasopressin V1a receptor [4] is listed as “Not Active”.

Turning to `Cc1ccc(F)cc1C(=O)Nc1ccc(C(=O)N2CC3CSCCN3Cc3ccccc32)c(Cl)c1` (centres undefined), the pKi on Vasopressin V2 receptor [1] was 7.22; at Vasopressin V2 receptor [2] it was 6.52; on Vasopressin V1a receptor [3], 4.85. Moreover, the Ki result on Vasopressin V1a receptor [4] is reported as “Not Active”.

For the molecule `O=C(Nc1ccc(C(=O)N2C[C@H]3COCCN3Cc3ccccc32)c(Cl)c1)c1cc(O)ccc1-c1ccccc1`, the pKi is 7.89 on Vasopressin V2 receptor [1], 7.15 on Vasopressin V2 receptor [2] and 5.72 at Vasopressin V1a receptor [3]. Further, on Vasopressin V1a receptor [4], the Ki result is “Not Active”.

As for `O=C(Nc1ccc(C(=O)N2C[C@H]3COCCN3Cc3ccccc32)c(Cl)c1)c1ccccc1-c1ccc(O)cc1`, the pKi at Vasopressin V2 receptor [1] is 8.38; on Vasopressin V2 receptor [2], 7.96; on Vasopressin V1a receptor [3], 5.38. For the same molecule, the Ki entry on Vasopressin V1a receptor [4] is on record as “Not Active”.

On to `O=C(Nc1ccc(C(=O)N2C[C@H]3COCCN3Cc3ccccc32)c(Cl)c1)c1ccc(O)cc1-c1ccccc1`, for which the pKi on Vasopressin V1a receptor [3] was 5.80; at Vasopressin V1a receptor [4], 7.52.

With `O=C(Nc1ccc(C(=O)N2CC3CSCCN3Cc3ccccc32)cc1)c1ccccc1-c1ccccc1` (centres undefined), the pKi was 5.10 on Vasopressin V1a receptor [3] and 7.31 at Vasopressin V1a receptor [4].

For `O=C(Nc1ccc(C(=O)N2C[C@H]3COCCN3Cc3ccccc32)c(Cl)c1)c1ccc(F)cc1-c1ccccc1`, the pKi is 8.72 at Vasopressin V2 receptor [1], 8.70 on Vasopressin V2 receptor [2] and 6.15 at Vasopressin V1a receptor [3]. Besides, the Ki entry at Vasopressin V1a receptor [4] was “Not Active”.

Consider `COc1ccc(-c2ccccc2)c(C(=O)Nc2ccc(C(=O)N3C[C@H]4COCCN4Cc4ccccc43)c(Cl)c2)c1`, for which the pKi on Vasopressin V2 receptor [1] is 7.77. At Vasopressin V1a receptor [4], the Ki result is on record as “Not Active”.

Regarding `O=C(Nc1ccc(C(=O)N2C[C@H]3CSCCN3Cc3ccccc32)c(Cl)c1)c1ccccc1-c1ccccc1`, the negative logarithm of the Ki (pKi) is 8.43 on Vasopressin V2 receptor [1], 7.77 at Vasopressin V2 receptor [2], 4.85 on Vasopressin V1a receptor [3] and 6.60 on Vasopressin V1a receptor [4].

For `O=C(Nc1ccc(C(=O)N2CC3CSCCN3Cc3ccccc32)c(F)c1)c1ccccc1-c1ccccc1` (centres undefined), the pKi on Vasopressin V2 receptor [1] was 8.00. Besides, the Ki result on Vasopressin V1a receptor [4] is reported as “Not Active”.

Take `O=C(Nc1ccc(C(=O)N2CC3CSCCN3Cc3ccccc32)c(Cl)c1)c1ccc(F)cc1-c1ccccc1` (centres undefined): the negative logarithm of the Ki (pKi) at Vasopressin V2 receptor [1] is 8.43; on Vasopressin V1a receptor [4], 6.39.

For `O=C(Nc1ccc(C(=O)N2C[C@H]3COCCN3Cc3ccccc32)c(Cl)c1)c1ccccc1-c1ccccc1`, the pKi at Vasopressin V2 receptor [1] is 9.05; on Vasopressin V2 receptor [2], 8.40; on Vasopressin V1a receptor [3], 6.22; at Vasopressin V1a receptor [4] it was 7.62.

On to `O=C(Nc1ccc(C(=O)N2C[C@@H]3CSCCN3Cc3ccccc32)cc1)c1ccccc1-c1ccccc1`, for which the pKi is 5.89 at Vasopressin V1a receptor [3] and 6.54 on Vasopressin V1a receptor [4].

In the case of `Cc1ccc2c(c1)N(C(=O)c1ccc(NC(=O)c3ccccc3-c3ccccc3)cc1)CC1CSCCN1C2` (centres undefined), the negative logarithm of the Ki (pKi) is 8.10 on Vasopressin V2 receptor [1], 7.64 on Vasopressin V2 receptor [2], 4.85 on Vasopressin V1a receptor [3] and 7.74 on Vasopressin V1a receptor [4].

`O=C(Nc1ccc(C(=O)N2C[C@H]3COCCN3Cc3ccccc32)cc1)c1ccccc1-c1ccccc1`: the pKi on Vasopressin V2 receptor [1] was 8.43; on Vasopressin V2 receptor [2] it was 7.80. For the same molecule, at Vasopressin V1a receptor [6], the inhibition turned out to be 69%.

For the molecule `COc1cccc(-c2ccccc2C(=O)Nc2ccc(C(=O)N3C[C@H]4COCCN4Cc4ccccc43)c(Cl)c2)c1`, the pKi on Vasopressin V2 receptor [1] was 8.43; at Vasopressin V2 receptor [2], 8.70; on Vasopressin V1a receptor [3], 5.47. Also, the Ki entry on Vasopressin V1a receptor [4] is on record as “Not Active”.

On to `Cc1ccc(F)cc1C(=O)Nc1ccc(C(=O)N2Cc3cccn3Cc3ccccc32)c(Cl)c1` [LIXIVAPTAN], for which the negative logarithm of the Ki (pKi) is 8.64 on Vasopressin V2 receptor [1], 7.64 on Vasopressin V2 receptor [2], 5.22 at Vasopressin V1a receptor [3] and 7.36 at Vasopressin V1a receptor [4].
